Values joined by “and” are separate entries in the source; they are usually repeats but may differ in a detail not shown here. Equal entries are not always repeated. Where two headings read alike, the source gives them in different places.
Tests used:
[1] = cytotoxicity against a human cell line; format: cell-based; conditions: human, HepG2 cells
Human HepG2 cells = assay: cytotoxicity against a human cell line; format: cell-based
P. vivax field isolates = assay: ex vivo 48 h schizont maturation assay; format: cell-based
Method in brief: (§1)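 Field isolates came from patients at malaria clinics in Timika, Papua, Indonesia, and were tested in a 48 h schizont maturation assay adapted from the WHO microtest at 2% hematocrit. P. falciparum was run in RPMI 1640 with 10% AB+ human serum. P. vivax was run in McCoy's 5A with 20% AB+ human serum.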

[2] = system: P. falciparum 3D7A parasites; assay: in vitro kill rate; format: cell-based; conditions: for EC50: Plasmodium falciparum, 3D7, 48 h
Na_V1.5 channel = Na_V1.5 channel (Homo sapiens, UniProt Q14524); assay: Na_V1.5 channel assay; format: cell-based
Method in brief: (§2)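 Channel activity measured by IonWorks automated patch-clamp electrophysiology at a contract lab.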

Minipig DHODH = Minipig DHODH (Sus scrofa, UniProt F1S3B0); assay: DHODH inhibition, DCIP-based assay; format: biochemical
[3] = stability in plasma and blood; format: in vitro ADME; conditions: plasma 37°C over 5 h; blood over 4 h
[4] = metabolic stability in liver microsomes; format: in vitro ADME; conditions: mouse
P. falciparum DHODH = P. falciparum DHODH (Plasmodium falciparum, UniProt Q08210); assay: DHODH inhibition, DCIP-based spectrophotometric steady-state assay; format: biochemical
Dog DHODH = Dog DHODH (Canis lupus familiaris, UniProt A0A8I3MWX2); assay: DHODH inhibition, DCIP-based assay; format: biochemical
[5] = system: set of 100 human channels and enzymes; assay: CEREP diversity panel; conditions: 10 μM ([…])
CYP2D6 = CYP2D6 (Homo sapiens, UniProt P10635); assay: reversible cytochrome P450 inhibition; format: in vitro ADME
Method in brief: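 Reversible inhibition of human CYP isoforms tested with isoform-specific probe substrates. Time-dependent (mechanism-based) inhibition was also assessed.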

Rabbit DHODH = Rabbit DHODH (Oryctolagus cuniculus, UniProt G1SWF3); assay: DHODH inhibition, DCIP-based assay; format: biochemical
Ca_1.2 channel = Ca_1.2 channel (Homo sapiens, UniProt Q13936); assay: Ca_1.2 channel assay; format: cell-based
Method in brief: as §2

[6] = system: P. falciparum field isolates; assay: P. falciparum clinical isolates; format: cell-based; conditions: Plasmodium falciparum, 72 h, read-out: unbound EC50
hERG channel = hERG channel (Homo sapiens, UniProt Q12809); assay: hERG channel patch clamp; format: cell-based; conditions: for IC50: hERG IC50, partial dose response curve
Method in brief: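 hERG current measured by IonWorks automated patch-clamp electrophysiology at a contract lab. Top concentration tested was 33 μM.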

[7] = rat 7-day exploratory toxicity study; format: in vivo; conditions: rat 7-day exploratory toxicity study (data not shown)
[8] = kinetic solubility in pH 6.5 buffer; format: physicochemical; conditions: aqueous buffer pH 6.5, pH 6.5
[9] = solubility by equilibration in physiologically-relevant media; format: physicochemical
Ames tester strains = assay: GLP Ames 5 strain test; conditions: with and without metabolic activation
P. vivax DHODH = P. vivax DHODH (Plasmodium vivax, UniProt A5K1N1); assay: DHODH inhibition, DCIP-based assay; format: biochemical
[10] = pharmacokinetics after IV and oral dosing; format: in vivo, rats
Method in brief: (§3)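 Single IV and oral doses were given. Mice and rats received about 2 mg/kg IV and 5–50 mg/kg orally, with blood sampled over 30–48 h from 2 mice per time point or 2 rats. Dogs received 1 mg/kg by each route (n=3). Plasma was separated by centrifugation and assayed by LC/MS, and parameters were derived non-compartmentally.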

Caco-2 cell monolayers = assay: Caco-2 cell permeability; format: in vitro ADME; conditions: both directions
[11] = system: P. cynomolgi large and small forms; assay: P. cynomolgi liver stage assay in primary rhesus monkey hepatocytes; format: cell-based; conditions: concentrations at or below 10 μM; human serum-based media
Human DHODH = Human DHODH (Homo sapiens, UniProt Q02127); assay: DHODH inhibition, DCIP-based assay; format: biochemical
P. falciparum 3D7 = assay: whole cell P. falciparum 3D7 blood stage 72 h assay, albumax media; format: cell-based; conditions: for EC50: Plasmodium falciparum, 3D7, 72 h
Rat DHODH = Rat DHODH (Rattus norvegicus, UniProt Q63707); assay: DHODH inhibition, DCIP-based assay; format: biochemical
physchem = format: physicochemical
P. cynomolgi DHODH = P. cynomolgi DHODH (Plasmodium cynomolgi, UniProt K6UE05); assay: DHODH inhibition, DCIP-based assay; format: biochemical
[12] = system: P. falciparum field isolates; assay: ex vivo 48 h schizont maturation assay; format: cell-based; conditions: Plasmodium falciparum, read-out: unbound EC50
Method in brief: as §1

[13] = pharmacokinetics after IV and oral dosing; format: in vivo, dogs; conditions: dog, plasma, 1 mg/kg
Method in brief: as §3

[14] = pharmacokinetics after IV and oral dosing; format: in vivo, mice
Method in brief: as §3

Mouse DHODH = Mouse DHODH (Mus musculus, UniProt O35435); assay: DHODH inhibition, DCIP-based assay; format: biochemical
[15] = metabolic stability in liver microsomes; format: in vitro ADME; conditions: human

Sequence of hERG channel (Q12809 whole entry): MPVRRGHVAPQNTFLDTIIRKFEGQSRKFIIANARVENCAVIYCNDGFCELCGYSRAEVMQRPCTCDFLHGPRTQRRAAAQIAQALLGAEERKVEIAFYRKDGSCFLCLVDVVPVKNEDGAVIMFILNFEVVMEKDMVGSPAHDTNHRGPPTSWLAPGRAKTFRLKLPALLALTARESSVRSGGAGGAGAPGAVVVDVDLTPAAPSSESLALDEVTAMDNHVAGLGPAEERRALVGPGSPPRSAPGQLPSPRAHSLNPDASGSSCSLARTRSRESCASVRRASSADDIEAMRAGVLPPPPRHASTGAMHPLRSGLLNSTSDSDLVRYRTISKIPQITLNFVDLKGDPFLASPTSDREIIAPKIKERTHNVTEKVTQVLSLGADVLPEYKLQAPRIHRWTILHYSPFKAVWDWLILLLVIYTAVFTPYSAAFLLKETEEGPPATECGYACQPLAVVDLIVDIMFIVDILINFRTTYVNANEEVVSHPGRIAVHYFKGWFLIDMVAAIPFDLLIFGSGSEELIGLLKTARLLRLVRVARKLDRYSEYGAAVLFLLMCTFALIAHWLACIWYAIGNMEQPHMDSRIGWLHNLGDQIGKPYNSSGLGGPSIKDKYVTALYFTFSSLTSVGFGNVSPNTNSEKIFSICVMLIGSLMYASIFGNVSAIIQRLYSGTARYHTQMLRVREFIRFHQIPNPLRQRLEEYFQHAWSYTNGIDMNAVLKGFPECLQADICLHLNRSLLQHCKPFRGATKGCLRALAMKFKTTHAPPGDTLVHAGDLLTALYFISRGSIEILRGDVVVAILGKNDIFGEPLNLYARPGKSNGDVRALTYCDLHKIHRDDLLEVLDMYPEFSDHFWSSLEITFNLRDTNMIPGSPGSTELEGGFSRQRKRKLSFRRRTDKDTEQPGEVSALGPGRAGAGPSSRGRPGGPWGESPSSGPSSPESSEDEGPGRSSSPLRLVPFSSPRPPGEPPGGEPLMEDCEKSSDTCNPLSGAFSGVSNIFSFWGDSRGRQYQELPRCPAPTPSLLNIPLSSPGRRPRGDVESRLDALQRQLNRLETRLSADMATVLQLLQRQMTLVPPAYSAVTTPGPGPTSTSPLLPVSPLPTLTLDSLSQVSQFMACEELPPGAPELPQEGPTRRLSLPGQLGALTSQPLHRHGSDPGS
Sequence of Dog DHODH (A0A8I3MWX2 1-406): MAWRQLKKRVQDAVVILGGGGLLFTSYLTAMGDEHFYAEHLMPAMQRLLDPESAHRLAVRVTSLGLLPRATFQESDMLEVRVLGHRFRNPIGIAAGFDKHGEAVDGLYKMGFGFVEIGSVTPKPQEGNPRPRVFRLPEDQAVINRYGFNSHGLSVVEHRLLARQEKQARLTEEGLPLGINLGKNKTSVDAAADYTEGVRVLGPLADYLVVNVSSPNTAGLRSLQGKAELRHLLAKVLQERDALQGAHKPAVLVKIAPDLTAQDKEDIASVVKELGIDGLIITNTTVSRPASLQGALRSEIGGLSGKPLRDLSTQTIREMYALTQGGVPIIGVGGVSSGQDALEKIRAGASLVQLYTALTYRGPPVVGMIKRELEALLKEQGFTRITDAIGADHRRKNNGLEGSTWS
Sequence of Mouse DHODH (O35435 whole entry): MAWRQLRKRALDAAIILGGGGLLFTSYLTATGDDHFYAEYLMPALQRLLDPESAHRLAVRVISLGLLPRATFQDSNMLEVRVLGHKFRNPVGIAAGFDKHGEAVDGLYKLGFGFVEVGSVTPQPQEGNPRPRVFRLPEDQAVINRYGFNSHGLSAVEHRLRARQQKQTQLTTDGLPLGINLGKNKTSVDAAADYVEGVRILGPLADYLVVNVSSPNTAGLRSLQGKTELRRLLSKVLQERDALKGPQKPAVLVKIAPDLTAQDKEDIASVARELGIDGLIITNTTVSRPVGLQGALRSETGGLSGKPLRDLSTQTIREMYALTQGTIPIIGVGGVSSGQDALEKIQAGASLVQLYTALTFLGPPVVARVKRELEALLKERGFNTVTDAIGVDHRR
Sequence of P. vivax DHODH (A5K1N1 160-572): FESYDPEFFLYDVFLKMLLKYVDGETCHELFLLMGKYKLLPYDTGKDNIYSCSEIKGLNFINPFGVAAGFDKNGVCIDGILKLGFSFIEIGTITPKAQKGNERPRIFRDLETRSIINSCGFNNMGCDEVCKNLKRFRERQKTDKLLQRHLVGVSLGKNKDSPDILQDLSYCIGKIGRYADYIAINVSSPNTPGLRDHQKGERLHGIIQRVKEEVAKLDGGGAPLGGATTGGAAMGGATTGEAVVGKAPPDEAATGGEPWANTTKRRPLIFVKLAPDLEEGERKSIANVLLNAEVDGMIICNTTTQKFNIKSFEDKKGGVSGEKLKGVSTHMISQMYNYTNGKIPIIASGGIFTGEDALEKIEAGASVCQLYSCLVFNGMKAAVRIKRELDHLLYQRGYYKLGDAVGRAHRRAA
Sequence of Rat DHODH (Q63707 whole entry): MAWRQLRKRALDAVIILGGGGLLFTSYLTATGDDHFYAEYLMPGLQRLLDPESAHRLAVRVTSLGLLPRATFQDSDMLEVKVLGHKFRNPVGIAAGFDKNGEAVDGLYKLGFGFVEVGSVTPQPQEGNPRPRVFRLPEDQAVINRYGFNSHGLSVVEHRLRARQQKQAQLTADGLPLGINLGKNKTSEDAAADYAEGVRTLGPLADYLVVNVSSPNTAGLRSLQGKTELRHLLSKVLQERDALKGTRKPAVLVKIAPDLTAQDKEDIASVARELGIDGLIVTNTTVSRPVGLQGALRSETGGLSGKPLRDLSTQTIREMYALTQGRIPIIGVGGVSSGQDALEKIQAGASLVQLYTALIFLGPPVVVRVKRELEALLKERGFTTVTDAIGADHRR
Sequence of Na_V1.5 channel (Q14524 whole entry): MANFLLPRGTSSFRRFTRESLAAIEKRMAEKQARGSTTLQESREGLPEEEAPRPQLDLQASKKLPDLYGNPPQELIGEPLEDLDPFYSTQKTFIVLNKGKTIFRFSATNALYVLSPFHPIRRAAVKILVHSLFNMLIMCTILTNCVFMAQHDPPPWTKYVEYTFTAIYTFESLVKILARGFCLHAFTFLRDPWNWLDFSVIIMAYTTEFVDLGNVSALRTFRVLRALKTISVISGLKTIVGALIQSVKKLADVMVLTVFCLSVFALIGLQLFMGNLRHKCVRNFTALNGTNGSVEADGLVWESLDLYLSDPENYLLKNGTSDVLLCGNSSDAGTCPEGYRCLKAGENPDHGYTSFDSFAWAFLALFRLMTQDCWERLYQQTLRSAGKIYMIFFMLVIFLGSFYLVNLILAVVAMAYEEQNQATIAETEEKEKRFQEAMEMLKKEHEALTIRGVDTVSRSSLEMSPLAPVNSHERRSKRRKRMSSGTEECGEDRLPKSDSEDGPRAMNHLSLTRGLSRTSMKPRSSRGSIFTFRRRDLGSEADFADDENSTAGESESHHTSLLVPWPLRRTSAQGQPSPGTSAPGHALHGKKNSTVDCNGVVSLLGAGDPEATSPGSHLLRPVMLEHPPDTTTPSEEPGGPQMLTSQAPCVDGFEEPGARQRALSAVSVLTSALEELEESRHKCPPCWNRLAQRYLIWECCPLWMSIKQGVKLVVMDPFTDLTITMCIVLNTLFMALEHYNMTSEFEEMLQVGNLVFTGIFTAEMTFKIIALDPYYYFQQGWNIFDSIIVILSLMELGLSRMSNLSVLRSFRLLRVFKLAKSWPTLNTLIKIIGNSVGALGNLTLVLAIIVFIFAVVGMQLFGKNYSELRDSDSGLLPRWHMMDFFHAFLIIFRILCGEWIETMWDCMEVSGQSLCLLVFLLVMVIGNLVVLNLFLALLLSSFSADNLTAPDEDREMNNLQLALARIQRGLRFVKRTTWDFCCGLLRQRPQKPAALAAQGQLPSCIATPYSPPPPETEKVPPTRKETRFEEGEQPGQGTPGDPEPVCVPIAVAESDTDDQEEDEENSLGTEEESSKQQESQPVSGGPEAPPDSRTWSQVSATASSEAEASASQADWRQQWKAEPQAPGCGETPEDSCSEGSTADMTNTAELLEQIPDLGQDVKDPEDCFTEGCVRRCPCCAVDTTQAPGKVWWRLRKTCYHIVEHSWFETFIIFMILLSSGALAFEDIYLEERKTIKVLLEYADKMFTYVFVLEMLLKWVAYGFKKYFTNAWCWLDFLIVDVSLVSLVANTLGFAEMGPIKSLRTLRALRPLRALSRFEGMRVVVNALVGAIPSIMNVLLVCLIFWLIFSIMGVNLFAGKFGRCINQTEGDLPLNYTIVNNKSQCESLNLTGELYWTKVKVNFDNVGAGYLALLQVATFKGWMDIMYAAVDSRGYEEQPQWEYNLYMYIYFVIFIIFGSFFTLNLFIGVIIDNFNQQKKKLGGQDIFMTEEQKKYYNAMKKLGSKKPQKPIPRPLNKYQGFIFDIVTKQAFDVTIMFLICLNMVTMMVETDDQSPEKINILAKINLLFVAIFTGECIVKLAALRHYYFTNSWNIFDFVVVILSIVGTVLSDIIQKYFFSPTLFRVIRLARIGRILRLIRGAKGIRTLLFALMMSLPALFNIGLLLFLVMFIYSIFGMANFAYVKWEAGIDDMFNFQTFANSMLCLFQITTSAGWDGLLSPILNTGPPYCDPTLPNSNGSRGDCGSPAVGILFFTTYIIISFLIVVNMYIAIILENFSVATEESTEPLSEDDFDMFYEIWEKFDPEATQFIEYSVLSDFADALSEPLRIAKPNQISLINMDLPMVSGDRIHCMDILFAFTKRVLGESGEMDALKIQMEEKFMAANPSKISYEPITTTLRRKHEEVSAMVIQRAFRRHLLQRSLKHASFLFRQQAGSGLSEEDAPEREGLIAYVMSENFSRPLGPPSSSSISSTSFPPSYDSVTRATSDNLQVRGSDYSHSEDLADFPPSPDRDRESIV

## Cc1cc(Nc2ccc(C(F)(F)F)nc2)n2nc(C(C)(F)F)nc2n1 [DSM421, 2-(1,1-Difluoroethyl)-5-methyl-N-(6-(trifluoromethyl)pyridin-3-yl)-[1,2,4]triazolo[1,5-a]pyrimidin-7-amine]
[1]
  EC50: > 50000 nM
Human HepG2 cells
  selectivity window HepG2 over activity against P. falciparum: 600-5000 fold
P. vivax field isolates
  sensitivity of P. vivax versus P. falciparum field isolates: equivalent activity towards both species
[2]; 10xEC50
  lag time before killing began: 48 h
[2]; read-out: EC50, 48 h growth assay (PRR)
  EC50: 43 nM
[2]; read-out: unbound EC50
  EC50: 22 nM
Na_V1.5 channel
  activity on Na_V1.5 channel: no activity
Minipig DHODH
  IC50: > 100000 nM
[3]
  stability in plasma and blood: stable
[4]
  microsomal CLint at 1 μM: < 7 µL/min/mg
P. falciparum DHODH
  IC50: 53 nM
Dog DHODH
  IC50: 35000 nM
Dog DHODH; dog enzyme
  fold reduction of inhibitory activity in comparison to DSM265: 2.2 fold
[5]
  inhibition in CEREP diversity panel: no significant inhibition
CYP2D6
  inhibition at 20 µM: 45%
Rabbit DHODH
  IC50: > 100000 nM
Ca_1.2 channel
  activity on Ca_1.2 channel: no activity
[6]
  EC50: 12 nM
hERG channel
  concentration giving 20% hERG inhibition: ~ 10 μM and 3.6 μg/mL
  IC50: 26200 nM
hERG channel; maximum concentration 33 μM
  IC50: 26200 nM
[7]
  tolerability: well tolerated
[8]
  solubility kinetic: > 100 µg/mL
[9]
  fold more soluble than DSM265: 6-80 fold
Ames tester strains
  GLP Ames 5 strain test result: no obvious cytotoxicity in any tester strain at any tested dose level
P. vivax DHODH
  IC50: 94 nM
  fold lower activity (higher IC50) on P. vivax DHODH than PfDHODH: 2 fold
[10]; rat, plasma
  half-life: ~5 h
[10]; rat, plasma, iv, 2 mg/kg
  Vd: 0.8 L/kg
  clearance: 2.4 mL/min/kg
[10]; rat, plasma, po
  Tmax: 1.8 to 7.5 h
[10]; rat, plasma, po, 4.3 mg/kg
  bioavailability: ~80%
[10]; rats, oral 4.3 to 53.7 mg/kg, for a 12-fold increase in dose
  fold increase of plasma AUC: 31 fold
Caco-2 cell monolayers
  permeability across Caco-2 cell monolayers: high in both directions with no evidence for significant efflux
[11]
  radical cure activity, liver stage: did not show radical cure activity
Human DHODH
  IC50: > 100000 nM
P. falciparum 3D7
  fold less potent than DSM265 against P. falciparum 3D7 parasites: 3 fold
P. falciparum 3D7; 48 and 72 h in vitro assays
  fold lower intrinsic potency than DSM265 based on unbound concentrations: 10 fold
P. falciparum 3D7; read-out: Pf3D7 EC50
  EC50: 14 nM
P. falciparum 3D7; read-out: unbound EC50
  EC50: 7 nM
Rat DHODH
  IC50: 22000 nM
Rat DHODH; rodent (rat) enzyme
  fold reduction of inhibitory activity in comparison to DSM265: 10 fold
physchem; pH 7.4, measured Log D7.4, text (Table S6)
  logD: 2.36
physchem; text (Table S6)
  measured Log D7.4: 2.4
P. cynomolgi DHODH
  IC50: 12 nM
[12]
  EC50: 23 nM
[13]
  half-life: 15 to 18 h
[13]; intravenous
  CLint scaled: 4.5 mL/min/kg
[13]; iv
  Vd: 0.8 L/kg
  clearance: 0.5 mL/min/kg
[13]; po
  Tmax: 4 h
  bioavailability: ~100%
[14]; mice, oral, for a 9-fold increase in dose
  fold increase of plasma AUC: 13 fold
[14]; mouse, plasma
  half-life: ~2 h
[14]; mouse, plasma, iv, 2 mg/kg
  Vd: 0.9 L/kg
  clearance: 5.1 mL/min/kg
[14]; mouse, plasma, po
  Tmax: 1 to 2 h
  bioavailability: > 100%
Mouse DHODH
  IC50: 18000 nM
Mouse DHODH; rodent (mouse) enzyme
  fold reduction of inhibitory activity in comparison to DSM265: 10 fold
[15]
  microsomal CLint at 1 μM: < 7 µL/min/mg
